What was measured:
Human alphaherpesvirus 3 [1] = test: Antiviral activity against thymidine kinase deficient Varicella-Zoster virus 07-1 infected in human HEL cells assessed as inhibition of virus-induced cytopathic effect; type: functional, cell-based; conditions: Human alphaherpesvirus 3, 07-1, HEL
In short: (§1)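 Confluent HEL fibroblast cultures were inoculated with 20 PFU of VZV in the presence of varying compound concentrations. Plaque formation was recorded once untreated infected controls reached completion.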

Human alphaherpesvirus 2 = test: Antiviral activity against Herpes simplex virus 2 G infected in human HEL cells assessed as inhibition of virus-induced cytopathic effect; type: functional, cell-based; conditions: Human alphaherpesvirus 2, strain G
In short: (§2)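 Confluent HEL fibroblast monolayers were inoculated in 96-well plates with 100 CCID50 of virus in the presence of serially varied compound concentrations. Cytopathicity was scored once untreated infected controls reached full CPE.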

CCRF-CEM = test: Cytostatic activity human CEM cells assessed as reduction in cell viability after 72 hrs by cell counting method; type: cell-based; conditions: ccrf-cem, 72 h
In short: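 (5–7.5) × 10^? CEM cells per well were grown with compound for 72 h at 37 °C under humidified CO2. Cells were counted in a Coulter counter.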

[2] = Drug metabolism assessed as carboxypeptidase Y (unknown origin)-mediated metabolite 79 formation measured after 2 hrs by [31P]-NMR spectroscopic analysis; type: ADME; conditions: human
[3] = Cytotoxicity against human HEL cells assessed as alteration to cell morphology by microscopic analysis; type: cell-based
In short: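 Minimal cytotoxic concentration is the compound concentration giving a microscopically visible alteration of HEL cell morphology, scored in the antiviral assay cultures.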

HEL = test: Cytotoxicity against human HEL cells assessed as cell growth inhibition by cell counting method; type: cell-based
Human alphaherpesvirus 1 [4] = test: Antiviral activity against Herpes simplex virus 1 KOS infected in human HEL cells assessed as inhibition of virus-induced cytopathic effect; type: functional, cell-based; conditions: Human alphaherpesvirus 1, KOS; in short: as §2
Human alphaherpesvirus 3 [5] = test: Antiviral activity against Varicella-Zoster virus OKA infected in human HEL cells assessed as inhibition of virus-induced cytopathic effect; type: functional, cell-based; conditions: Human alphaherpesvirus 3, strain Oka vaccine; in short: as §1
MT4 = test: Cytotoxicity against human MT4 cells assessed as reduction in cell viability by cell counting method; type: cell-based
In short: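 MT-4 cultures, untreated or treated, were assessed with an automated cell counter using propidium iodide staining to enumerate total and dead cells.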

Human alphaherpesvirus 1 [6] = test: Antiviral activity against ACV-resistant thymidine kinase deficient Herpes simplex virus 1 KOS infected in human HEL cells assessed as inhibition of virus-induced cytopathic effect; type: functional, cell-based; conditions: Human alphaherpesvirus 1, KOS; in short: as §2
[7] = Drug metabolism assessed as carboxypeptidase Y (unknown origin)-mediated metabolite 81 formation measured after 2 hrs by [31P]-NMR spectroscopic analysis; type: ADME; conditions: human
[8] = tested on: Human immunodeficiency virus 1; test: Antiviral activity against HIV1 X4LAI.04 infected in human MT4 cells assessed as decrease in viral replication by p24gag-based luminex assay; type: functional, cell-based; conditions: Human immunodeficiency virus 1, X4LAI.04, MT4
In short: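 10^6 MT-4 cells were infected with HIV-1 X4LAI.04 (7 ng p24) for 2 h at 37 °C, then washed with PBS and resuspended. Compounds were added and cultures were kept 3 days at 37 °C. Supernatant p24 was measured by bead-based Luminex. Inhibition was calculated as (1 − p24 treated/p24 untreated) × 100, and EC50 was derived from it.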

Human betaherpesvirus 5 [9] = test: Antiviral activity against human cytomegalovirus AD-169 infected in human HEL cells assessed as inhibition of virus-induced cytopathic effect; type: functional, cell-based; conditions: Human betaherpesvirus 5, AD-169, HEL; in short: as §2
Human betaherpesvirus 5 [10] = test: Antiviral activity against human cytomegalovirus Davis infected in human HEL cells assessed as inhibition of virus-induced cytopathic effect; type: functional, cell-based; conditions: Human betaherpesvirus 5, Davis; in short: as §2
[11] = tested on: Human immunodeficiency virus 1; test: Antiviral activity against HIV1 X4LAI.04 infected in human tonsillar tissues assessed as inhibition of virus-induced cytopathic effect by p24gag-based luminex assay; type: functional; conditions: Human immunodeficiency virus 1, X4LAI.04
In short: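 Tonsillectomy tissue blocks of 2–3 mm³ were cultured on collagen sponge gels at the air–liquid interface, 27 blocks per donor per condition. Blocks were pretreated with compound overnight, infected with HIV-1 X4LAI.04 and cultured 12 days, with drug replenished at each medium change every 3 days. Medium p24 was measured by Luminex. Inhibition was calculated against untreated tissue, and EC50 was derived from it.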

[12] = Drug metabolism assessed as carboxypeptidase Y (unknown origin)-mediated metabolite 81 peak measured with in 1 hr by [31P]-NMR spectroscopic analysis; type: ADME; conditions: human
[13] = Drug metabolism assessed as carboxypeptidase Y (unknown origin)-mediated metabolite 81 formation measured after 24 hrs by [31P]-NMR spectroscopic analysis; type: ADME; conditions: human
[14] = Selectivity index, ratio of IC50 for human MT4 cells to EC50 for HIV1 X4LAI.04; type: toxicity; conditions: read-out: Ratio IC50/EC50

Row | Compound | EC50 (Human alphaherpesvirus 3 [1]) [µM] | EC50 (Human alphaherpesvirus 2) [µM] | CC50 (CCRF-CEM) [µM] | Drug metabolism [2] | MCC [3] [µM] | CC50 (HEL) [µM] | EC50 (Human alphaherpesvirus 1 [4]) [µM] | EC50 (Human alphaherpesvirus 3 [5]) [µM] | IC50 (MT4) [µM] | EC50 (Human alphaherpesvirus 1 [6]) [µM] | Drug metabolism [7] | EC50 [8] [µM] | EC50 (Human betaherpesvirus 5 [9]) [µM] | EC50 (Human betaherpesvirus 5 [10]) [µM] | EC50 [11] [µM] | Drug metabolism [12] | Drug metabolism [13] | selectivity ratio [14]
1 | CCCOC(=O)[C@H](C)NP(=O)(OCC(CO)CCn1cnc2c(OC)nc(N)nc21)Oc1cccc2ccccc12 (stereo partly specified) | 9.1 | 15 | 17 | Metabolite_Detected | 50 to 100 | 14.4 | 14 | 3.7 | 13 | ≥ 20 | Metabolite_Detected | 11 | 32 | 50 | – | – | – | –
2 | C[C@H](NP(=O)(OCC(CO)CCn1cnc2c(=O)[nH]c(N)nc21)Oc1ccccc1)C(=O)OCc1ccccc1 (stereo partly specified) | 45 | 16 | > 250 | – | 50 to 100 | > 100 | 8 | 2.6 | > 150 | ≥ 100 | – | 10 | > 50 | > 50 | > 20 | – | – | –
3 | Nc1nc(Cl)c2ncn(CCC(CO)CO)c2n1 | > 50 | > 100 | 400 | – | 50 to 100 | > 100 | > 100 | > 50 | > 150 | > 100 | – | > 150 | > 50 | > 50 | > 60 | – | – | –
4 | CC(C)OC(=O)[C@H](C)NP(=O)(OCC(CO)OCn1cnc2c(=O)[nH]c(N)nc21)Oc1cccc2ccccc12 (stereo partly specified) | ≥ 10.8 | 3 | 35 | – | > 100 | > 50 | 2 | ≥ 23.5 | 150 | ≥ 75 | – | 40 | > 50 | 6.8 | – | Metabolite_Detected | Metabolite_Notdetected | –
5 | COc1nc(N)nc2c1ncn2CCC(CO)COP(=O)(N[C@@H](C)C(=O)OCc1ccccc1)Oc1ccccc1 (stereo partly specified) | 22.2 | 29 | 32 | – | 50 to 100 | ≥ 83 | 39 | 17.1 | 23 | 39 | – | 1.1 | 31.6 | 7.9 | 0.9 | – | – | 2.1
6 | COc1nc(N)nc2c1ncn2CCC(CO)CO | > 50 | > 100 | 246 | – | 50 to 100 | > 100 | > 100 | 22.8 | > 150 | > 100 | – | > 150 | > 50 | > 50 | > 30 | – | – | –

Source: ChEMBL document CHEMBL4017507 (J Med Chem, 2017)
